In ChEMBL document CHEMBL1128287, “Ketanserin analogues: the effect of structural modification on 5-HT2 serotonin receptor binding” (J Med Chem, 1995):

Assays:
[1] = biological target: 5-hydroxytryptamine receptor 2A (Rattus norvegicus, UniProt P14842); assay: Binding affinity against 5-hydroxytryptamine 2A receptor
How it was run: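 Brain tissue homogenized in Tris-HCl 50 mM, MgCl2 10 mM, pH 7.4, then washed, incubated 15 min at 37 °C, and resuspended with 0.1% ascorbate and 10⁻⁵ M pargyline. Triplicate tubes held 5 mg wet tissue and 0.4 nM [³H]-ketanserin, with 1.0 μM cinanserin defining nonspecific binding. Incubated 15 min at 37 °C, then filtered. Ki = IC50/(1 + D*/KD*).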

[2] = biological target: T1, 5-hydroxytryptamine receptor 2C (Rattus norvegicus, UniProt P08909); assay: Binding affinity against 5-hydroxytryptamine 2C receptor
T1 sequence (P08909 whole entry): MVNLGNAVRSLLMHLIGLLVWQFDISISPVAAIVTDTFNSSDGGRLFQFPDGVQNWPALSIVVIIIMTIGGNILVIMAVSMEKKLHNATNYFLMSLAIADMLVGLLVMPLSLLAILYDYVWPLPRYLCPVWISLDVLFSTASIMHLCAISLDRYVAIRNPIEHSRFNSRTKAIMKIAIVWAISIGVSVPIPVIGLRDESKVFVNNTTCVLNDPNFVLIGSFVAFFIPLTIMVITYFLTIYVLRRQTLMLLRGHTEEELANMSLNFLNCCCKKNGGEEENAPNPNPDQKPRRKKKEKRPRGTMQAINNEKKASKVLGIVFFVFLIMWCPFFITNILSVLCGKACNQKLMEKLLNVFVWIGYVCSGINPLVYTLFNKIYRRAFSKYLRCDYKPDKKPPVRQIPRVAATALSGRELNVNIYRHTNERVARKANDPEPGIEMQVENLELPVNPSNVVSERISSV
How it was run: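 Washed brain membranes in Tris-HCl/MgCl2 pH 7.4 with ascorbate and pargyline. Triplicate tubes held 10 mg wet tissue, 1 nM [³H]-mesulergine, and 100 nM spiperone in every tube to block 5-HT2A sites. Nonspecific binding was defined with 1.0 μM mianserin. Incubated 15 min at 37 °C, then filtered and counted. Ki came from IC50 corrected for radioligand concentration and KD.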

[3] = biological target: Serotonin receptor 2a and 2c (5HT2A and 5HT2C) (Rattus norvegicus) (UniProt P08909+P14842); assay: Selectivity as the ratio of Ki value towards 5-hydroxytryptamine 2C receptor to that of 5-hydroxytryptamine 2A receptor; type: protein assay
Serotonin receptor 2a and 2c (5HT2A and 5HT2C) (Rattus norvegicus), sequence (P14842 whole entry, looked up, one chain of several): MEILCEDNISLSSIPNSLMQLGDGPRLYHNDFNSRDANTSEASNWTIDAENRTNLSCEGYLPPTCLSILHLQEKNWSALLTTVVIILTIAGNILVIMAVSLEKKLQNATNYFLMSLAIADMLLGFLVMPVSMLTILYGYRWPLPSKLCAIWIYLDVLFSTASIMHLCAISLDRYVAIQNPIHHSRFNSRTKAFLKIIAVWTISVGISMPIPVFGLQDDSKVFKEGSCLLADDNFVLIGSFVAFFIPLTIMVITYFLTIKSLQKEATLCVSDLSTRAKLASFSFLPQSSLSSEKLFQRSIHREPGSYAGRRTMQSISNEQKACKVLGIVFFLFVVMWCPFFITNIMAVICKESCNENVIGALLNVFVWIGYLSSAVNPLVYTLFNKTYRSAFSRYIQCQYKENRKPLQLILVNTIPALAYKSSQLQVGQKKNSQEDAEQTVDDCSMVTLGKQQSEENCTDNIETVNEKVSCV

5-hydroxytryptamine receptor 2A, sequence (P14842 whole entry): as the sequence (P14842 whole entry, looked up, one chain of several) above

SMILES	Ki [1]	Ki [2]	Selectivity [3]
c1ccc(CCN2CCC(Cc3ccccc3)CC2)cc1	0.022 µM	1.76 µM	80
c1ccc(CCCCN2CCC(=C(c3ccccc3)c3ccccc3)CC2)cc1	0.02 µM	0.22 µM	11
O=C(c1ccccc1)N1CCN(CCCCc2ccccc2)CC1	0.18 µM	8.52 µM	47
OC(c1ccccc1)C1CCN(CCc2ccccc2)CC1 (stereo unspecified) [GLEMANSERIN]	0.0025 µM	0.83 µM	330
O=C(c1ccc(F)cc1)C1CCN(CCCCc2ccccc2)CC1	0.0053 µM	–	120
c1ccc(CCCCN2CCN(Cc3ccccc3)CC2)cc1	0.24 µM	> 10 µM	> 40
CN1CCC(C(=O)c2ccccc2)CC1	0.6 µM	> 10 µM	> 16
c1ccc(CCN2CCC(=C(c3ccccc3)c3ccccc3)CC2)cc1	0.0069 µM	0.029 µM	4
CN1CCN(C(=O)c2ccccc2)CC1	> 10 µM	> 10 µM	–
OC(c1ccc(F)cc1)C1CCN(CCc2ccccc2)CC1 (stereo unspecified)	0.003 µM	1.52 µM	460
O=C(c1ccccc1)C1CCN(CCc2ccccc2)CC1	0.0096 µM	0.8 µM	83
O=c1[nH]c2ccccc2c(=O)n1CCN1CCN(C(c2ccccc2)c2ccccc2)CC1	0.065 µM	0.635 µM	10
O=C(c1ccccc1)C1CCN(CCCCc2ccccc2)CC1	0.01 µM	2.4 µM	240
C(/Cc1ccccc1)=C(\c1ccccc1)C1CCN(CCCCc2ccccc2)CC1	0.1 µM	1.39 µM	14
O=c1[nH]c2ccccc2c(=O)n1CCN1CCC(C(c2ccccc2)c2ccccc2)CC1	0.018 µM	0.052 µM	3
c1ccc(CCCCN2CCC(Cc3ccccc3)CC2)cc1	0.12 µM	4.12 µM	34
C(=C(\c1ccccc1)C1CCN(CCc2ccccc2)CC1)/c1ccccc1	0.019 µM	–	–
OC(c1ccccc1)C1CCN(CCCCc2ccccc2)CC1 (stereo unspecified)	0.265 µM	> 10 µM	> 35
O=C(c1ccc(F)cc1)C1CCN(CCc2ccccc2)CC1	0.0085 µM	–	17
Fc1ccc(CC2CCN(CCCCc3ccccc3)CC2)cc1	0.04 µM	2.74 µM	70
OC(c1ccc(F)cc1)C1CCN(CCCCc2ccccc2)CC1 (stereo unspecified)	0.126 µM	6.6 µM	52
Fc1ccc(CC2CCN(CCc3ccccc3)CC2)cc1	0.018 µM	2 µM	110
